Experimental data taken from PMC8923172 (Antimicrobial Agents and Chemotherapy, 2022).
Where two headings read alike, the source gives them in different places. Marks after values point to notes of the source that are not given here. Residues, ends and D or L forms follow the SMILES beside them.

Columns and labels:
[1] = Serum biochemistry of cynomolgus monkeys at the end of treatment; assay type: in vivo; settings: median (IQR)
How it was run: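 GLP 10-day study in male and female cynomolgus monkeys (n = 3-5/sex/group) dosed once daily with 0 (placebo), 5, 10 or 15 mg/kg test compound by i.v. infusion over 60 ± 5 min. Hematology, serum chemistry and coagulation were taken at end of treatment and reported as median (IQR). Dose groups were compared by Kruskal-Wallis with Dunn's multiple comparison test.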

[2] = Toxicity studies in cynomolgus monkeys: mortality, MTD, NOAEL; assay type: in vivo
How it was run: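 Cynomolgus monkeys were studied in two designs. Non-GLP range-finding: single ascending i.v. doses (0.3-10 mg/kg), then 15 mg/kg daily for 7 days, 1/sex; MTD was based on mortality, clinical observations and body weight. GLP: 0, 5, 10 or 15 mg/kg/day for 10 days by 60-min infusion, with a recovery group. NOAEL drew on clinical signs, clinical pathology and histopathology.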

[3] = Single-dose i.v. pharmacokinetics in a vervet; assay type: in vivo, vervet/African green monkey (Chlorocebus aethiops sabaeus); settings: 3 mg/kg single i.v. bolus, n=1
How it was run: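 Adult male vervet given a single 3 mg/kg i.v. bolus of test compound. Blood was sampled at 0.5, 1, 4, 8, 24, 48, 72, 96, 120 and 192 h. Clarified plasma was diluted 1:10 into 5% formic acid-5% acetonitrile and quantified by UPLC with photodiode array detection. Noncompartmental analysis used nominal times; λz was fitted over up to the last four log-linear points.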

[4] = in vivo; settings: Sprague-Dawley, rat, iv

Compound: CC[C@H](C)[C@@H]1NC(=O)[C@@H]2CSSC[C@H](NC(=O)[C@H](CCCNC(=N)N)NC(=O)[C@@H]3CSSC[C@H](NC1=O)C(=O)N[C@@H]([C@@H](C)O)C(=O)N[C@@H](CCCNC(=N)N)C(=O)NCC(=O)N[C@@H](Cc1ccccc1)C(=O)N3)C(=O)N[C@@H](CC(C)C)C(=O)N[C@H]1CSSC[C@H](NC(=O)[C@H](C(C)C)NC(=O)CNC(=O)[C@H](CCCNC(=N)N)NC(=O)[C@H](CCCNC(=N)N)NC1=O)C(=O)N[C@@H](CCCNC(=N)N)C(=O)N2 [RTD-1, Rhesus theta (θ) defensin-1] (HELM PEPTIDE1{G.F.C.R.C.L.C.R.R.G.V.C.R.C.I.C.T.R}$PEPTIDE1,PEPTIDE1,3:R3-16:R3|PEPTIDE1,PEPTIDE1,5:R3-14:R3|PEPTIDE1,PEPTIDE1,7:R3-12:R3|PEPTIDE1,PEPTIDE1,1:R1-18:R2$$$V2.0)
- A/G ([1]; female, 5 mg/kg/day): 1.7 (0.2)
- ALP ([1]; female, 5 mg/kg/day): 576.0 (132.0) U/L
- ALT ([1]; female, 5 mg/kg/day): 112.0 (50.0) U/L
- AST ([1]; female, 5 mg/kg/day): 69.0 (22.0) U/L
- Albumin ([1]; female, 5 mg/kg/day): 4.5 (0.5) g/dL
- CK ([1]; female, 5 mg/kg/day): 301.0 (38.0) U/L
- Calcium ([1]; female, 5 mg/kg/day): 10.0 (0.4) mg/dL
- Chloride ([1]; female, 5 mg/kg/day): 107.0 (1.5) mmol/L
- Cholesterol ([1]; female, 5 mg/kg/day): 104.0 (17.5) mg/dL
- Creatinine ([1]; female, 5 mg/kg/day): 0.5 (0.1) mg/dL
- GGT ([1]; female, 5 mg/kg/day): 92.0 (14.0) U/L
- Globulin ([1]; female, 5 mg/kg/day): 2.7 (0.4) g/dL
- Glucose ([1]; female, 5 mg/kg/day): 60.0 (7.5) mg/dL
- Phos ([1]; female, 5 mg/kg/day): 5.7 (0.2) mg/dL
- Potassium ([1]; female, 5 mg/kg/day): 4.9 (0.6) mmol/L
- Sodium ([1]; female, 5 mg/kg/day): 146.0 (0.0) mmol/L
- T-Bil ([1]; female, 5 mg/kg/day): 0.2 (0.0) mg/dL
- TP ([1]; female, 5 mg/kg/day): 7.6 (0.7) g/dL
- Triglycerides ([1]; female, 5 mg/kg/day): 49.0 (8.5) mg/dL
- Urea N ([1]; female, 5 mg/kg/day): 15.0 (4.0) mg/dL
- A/G ([1]; female, 10 mg/kg/day): 1.6 (0.2)
- ALP ([1]; female, 10 mg/kg/day): 915.0 (64.0) U/L
- ALT ([1]; female, 10 mg/kg/day): 126.0 (87.5) U/L
- AST ([1]; female, 10 mg/kg/day): 104.0 (16.0) U/L
- Albumin ([1]; female, 10 mg/kg/day): 4.3 (0.1) g/dL
- CK ([1]; female, 10 mg/kg/day): 1,102.0 (1,584.0) U/L
- Calcium ([1]; female, 10 mg/kg/day): 10.0 (0.1) mg/dL
- Chloride ([1]; female, 10 mg/kg/day): 109.0 (2.0) mmol/L
- Cholesterol ([1]; female, 10 mg/kg/day): 91.0 (10.5) mg/dL
- Creatinine ([1]; female, 10 mg/kg/day): 0.6 (0.1) mg/dL
- GGT ([1]; female, 10 mg/kg/day): 88.0 (7.0) U/L
- Globulin ([1]; female, 10 mg/kg/day): 2.7 (0.4) g/dL
- Glucose ([1]; female, 10 mg/kg/day): 59.0 (6.5) mg/dL
- Phos ([1]; female, 10 mg/kg/day): 5.3 (0.6) mg/dL
- Potassium ([1]; female, 10 mg/kg/day): 5.1 (0.9) mmol/L
- Sodium ([1]; female, 10 mg/kg/day): 146.0 (3.0) mmol/L
- T-Bil ([1]; female, 10 mg/kg/day): 0.2 (0.1) mg/dL
- TP ([1]; female, 10 mg/kg/day): 7.0 (0.3) g/dL
- Triglycerides ([1]; female, 10 mg/kg/day): 49.0 (1.5) mg/dL
- Urea N ([1]; female, 10 mg/kg/day): 16.0 (4.5) mg/dL
- A/G ([1]; female, 15 mg/kg/day): 1.5 (0.0)
- ALP ([1]; female, 15 mg/kg/day): 943.0 (411.0) U/L
- ALT ([1]; female, 15 mg/kg/day): 92.0 (36.0) U/L
- AST ([1]; female, 15 mg/kg/day): 95.0 (45.0) U/L
- Albumin ([1]; female, 15 mg/kg/day): 4.3 (0.6) g/dL
- CK ([1]; female, 15 mg/kg/day): 891.0 (603.0) U/L
- Calcium ([1]; female, 15 mg/kg/day): 10.2 (0.4) mg/dL
- Chloride ([1]; female, 15 mg/kg/day): 111.0 (1.0) mmol/L
- Cholesterol ([1]; female, 15 mg/kg/day): 94.0 (13.0) mg/dL
- Creatinine ([1]; female, 15 mg/kg/day): 0.7 (0.1) mg/dL
- GGT ([1]; female, 15 mg/kg/day): 99.0 (37.0) U/L
- Globulin ([1]; female, 15 mg/kg/day): 2.8 (0.1) g/dL
- Glucose ([1]; female, 15 mg/kg/day): 78.0 (18.0)^c mg/dL
- Phos ([1]; female, 15 mg/kg/day): 5.3 (0.3)^c mg/dL
- Potassium ([1]; female, 15 mg/kg/day): 6.0 (1.0) mmol/L
- Sodium ([1]; female, 15 mg/kg/day): 146.0 (4.0) mmol/L
- T-Bil ([1]; female, 15 mg/kg/day): 0.2 (0.2) mg/dL
- TP ([1]; female, 15 mg/kg/day): 7.1 (0.8) g/dL
- Triglycerides ([1]; female, 15 mg/kg/day): 56.0 (11.0) mg/dL
- Urea N ([1]; female, 15 mg/kg/day): 18.0 (1.0) mg/dL
- A/G ([1]; male, 5 mg/kg/day): 1.8 (0.1)
- ALP ([1]; male, 5 mg/kg/day): 802.0 (253.0) U/L
- ALT ([1]; male, 5 mg/kg/day): 172.0 (125.0) U/L
- AST ([1]; male, 5 mg/kg/day): 122.0 (190.0) U/L
- Albumin ([1]; male, 5 mg/kg/day): 4.8 (0.2) g/dL
- CK ([1]; male, 5 mg/kg/day): 888.0 (13,478.0) U/L
- Calcium ([1]; male, 5 mg/kg/day): 9.8 (0.5) mg/dL
- Chloride ([1]; male, 5 mg/kg/day): 110.0 (2.0) mmol/L
- Cholesterol ([1]; male, 5 mg/kg/day): 110.0 (15.5) mg/dL
- Creatinine ([1]; male, 5 mg/kg/day): 0.8 (0.2) mg/dL
- GGT ([1]; male, 5 mg/kg/day): 137.0 (31.5) U/L
- Globulin ([1]; male, 5 mg/kg/day): 2.7 (0.1) g/dL
- Glucose ([1]; male, 5 mg/kg/day): 111.0 (26.5) mg/dL
- Phos ([1]; male, 5 mg/kg/day): 5.5 (1.7) mg/dL
- Potassium ([1]; male, 5 mg/kg/day): 6.0 (1.4) mmol/L
- Sodium ([1]; male, 5 mg/kg/day): 147.0 (4.0) mmol/L
- T-Bil ([1]; male, 5 mg/kg/day): 0.3 (0.1) mg/dL
- TP ([1]; male, 5 mg/kg/day): 7.5 (0.2) g/dL
- Triglycerides ([1]; male, 5 mg/kg/day): 46.0 (18.5) mg/dL
- Urea N ([1]; male, 5 mg/kg/day): 15.0 (3.5) mg/dL
- A/G ([1]; male, 10 mg/kg/day): 1.7 (0.2)
- ALP ([1]; male, 10 mg/kg/day): 753.0 (3.5) U/L
- ALT ([1]; male, 10 mg/kg/day): 105.0 (26.5) U/L
- AST ([1]; male, 10 mg/kg/day): 105.0 (43.5) U/L
- Albumin ([1]; male, 10 mg/kg/day): 4.7 (0.2) g/dL
- CK ([1]; male, 10 mg/kg/day): 515.0 (2,756.5) U/L
- Calcium ([1]; male, 10 mg/kg/day): 10.5 (0.4) mg/dL
- Chloride ([1]; male, 10 mg/kg/day): 110.0 (1.5) mmol/L
- Cholesterol ([1]; male, 10 mg/kg/day): 99.0 (16.5) mg/dL
- Creatinine ([1]; male, 10 mg/kg/day): 0.6 (0.1) mg/dL
- GGT ([1]; male, 10 mg/kg/day): 119.0 (32.5) U/L
- Globulin ([1]; male, 10 mg/kg/day): 2.9 (0.4) g/dL
- Glucose ([1]; male, 10 mg/kg/day): 71.0 (23.0) mg/dL
- Phos ([1]; male, 10 mg/kg/day): 5.4 (0.8) mg/dL
- Potassium ([1]; male, 10 mg/kg/day): 5.9 (0.9) mmol/L
- Sodium ([1]; male, 10 mg/kg/day): 150.0 (3.0) mmol/L
- T-Bil ([1]; male, 10 mg/kg/day): 0.3 (0.0) mg/dL
- TP ([1]; male, 10 mg/kg/day): 7.5 (0.5) g/dL
- Triglycerides ([1]; male, 10 mg/kg/day): 32.0 (6.0) mg/dL
- Urea N ([1]; male, 10 mg/kg/day): 20.0 (3.5) mg/dL
- A/G ([1]; male, 15 mg/kg/day): 1.6 (0.2)
- ALP ([1]; male, 15 mg/kg/day): 957.0 (638.0) U/L
- ALT ([1]; male, 15 mg/kg/day): 88.0 (17.0) U/L
- AST ([1]; male, 15 mg/kg/day): 103.0 (40.0) U/L
- Albumin ([1]; male, 15 mg/kg/day): 4.4 (0.2) g/dL
- CK ([1]; male, 15 mg/kg/day): 518.0 (1,392.0) U/L
- Calcium ([1]; male, 15 mg/kg/day): 10.1 (0.3) mg/dL
- Chloride ([1]; male, 15 mg/kg/day): 112.0 (1.0) mmol/L
- Cholesterol ([1]; male, 15 mg/kg/day): 105.0 (50.0) mg/dL
- Creatinine ([1]; male, 15 mg/kg/day): 0.6 (0.1) mg/dL
- GGT ([1]; male, 15 mg/kg/day): 101.0 (6.0) U/L
- Globulin ([1]; male, 15 mg/kg/day): 2.9 (0.5) g/dL
- Glucose ([1]; male, 15 mg/kg/day): 67.0 (5.0) mg/dL
- Phos ([1]; male, 15 mg/kg/day): 5.2 (0.6) mg/dL
- Potassium ([1]; male, 15 mg/kg/day): 5.8 (0.6) mmol/L
- Sodium ([1]; male, 15 mg/kg/day): 149.0 (2.0) mmol/L
- T-Bil ([1]; male, 15 mg/kg/day): 0.2 (0.2) mg/dL
- TP ([1]; male, 15 mg/kg/day): 7.5 (0.8) g/dL
- Triglycerides ([1]; male, 15 mg/kg/day): 78.0 (52.0) mg/dL
- Urea N ([1]; male, 15 mg/kg/day): 15.0 (2.0) mg/dL
- mortality ([2]; GLP 10-day repeat-dose TK study, any dose level (5-15 mg/kg/day)): no mortality or unscheduled euthanasia
- NOAEL ([2]; GLP 10-day repeat-dose i.v.): 15 mg/kg/day
- mortality (found dead day 15, determined unrelated to treatment) (5 mg/kg/day): 1 out of 16
- LOAEL (i.v.): 20 mg/kg
- NOAEL (i.v. once daily x7 days): 10 mg/kg/day
- acute, treatment-related mortality (single i.v. 20 mg/kg, day 1): 5 out of 12
- AUCτ [3]: 21,949 ng · h/mL
- CL [3]: 2.27 mL/min/kg
- MRT [3]: 4.71 h
- Vss [3]: 0.639 L/kg
- λz [3]: 0.204 h⁻¹
- Vd ([4]; both, 20 mg/kg): 0.756 L/kg
- level at 600 h ([4]; female, 10 mg/kg): 12.5 ng/mL
